The values below come from ChEMBL document CHEMBL1765003, “Discovery of (1S,2R,3R)-2,3-dimethyl-2-phenyl-1-sulfamidocyclopropanecarboxylates: novel and highly selective aggrecanase inhibitors” (J Med Chem, 2011).

The nature of data set [1]: Clearance in Sprague-Dawley rat at 1 mg/kg, iv. The format is ADME, organism-based. The arrangement: dose 1 mg/kg, route intravenous. As to conditions: in vivo; call rule not given here. The method in brief:
(§1)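 Intravenous dose of 1 mg/kg. Blood sampled at 0.50, 1, 2, 4, 8 and 24 h. Plasma obtained by centrifugation at 10 000 rpm for 5 min and kept at −20 °C until analysis.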

Data set [2] deals with T1, A disintegrin and metalloproteinase with thrombospondin motifs 5 (Homo sapiens, UniProt Q9UNA0).
T1 sequence (Q9UNA0 whole entry): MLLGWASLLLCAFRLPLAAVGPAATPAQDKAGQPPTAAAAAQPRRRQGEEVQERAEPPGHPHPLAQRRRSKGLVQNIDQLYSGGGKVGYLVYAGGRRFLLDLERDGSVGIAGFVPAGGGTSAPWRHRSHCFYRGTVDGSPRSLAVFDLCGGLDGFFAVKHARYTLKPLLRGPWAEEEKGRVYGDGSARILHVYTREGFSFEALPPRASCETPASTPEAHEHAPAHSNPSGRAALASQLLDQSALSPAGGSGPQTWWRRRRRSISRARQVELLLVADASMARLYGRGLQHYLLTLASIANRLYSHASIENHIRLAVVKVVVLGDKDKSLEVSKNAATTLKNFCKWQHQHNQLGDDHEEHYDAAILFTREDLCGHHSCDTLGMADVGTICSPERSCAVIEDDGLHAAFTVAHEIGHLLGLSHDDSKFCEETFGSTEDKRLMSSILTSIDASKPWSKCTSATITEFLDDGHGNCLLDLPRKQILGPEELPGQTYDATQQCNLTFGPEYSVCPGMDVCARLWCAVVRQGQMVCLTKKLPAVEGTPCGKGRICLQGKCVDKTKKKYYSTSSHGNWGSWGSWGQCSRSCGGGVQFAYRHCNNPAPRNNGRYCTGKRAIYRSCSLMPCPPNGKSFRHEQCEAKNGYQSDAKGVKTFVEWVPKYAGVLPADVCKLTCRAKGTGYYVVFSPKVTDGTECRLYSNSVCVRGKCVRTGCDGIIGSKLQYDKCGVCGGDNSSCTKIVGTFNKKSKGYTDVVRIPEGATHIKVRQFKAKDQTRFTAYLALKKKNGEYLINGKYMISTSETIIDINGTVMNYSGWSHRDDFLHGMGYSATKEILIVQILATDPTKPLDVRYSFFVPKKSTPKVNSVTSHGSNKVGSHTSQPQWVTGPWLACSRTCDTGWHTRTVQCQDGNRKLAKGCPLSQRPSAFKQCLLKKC
The experiment in a line: Inhibition of human recombinant aggrecanase 2 after 150 mins by fluorescence plate reader.

A short description of data set [3]: AUC in Sprague-Dawley rat at 10 mg/kg, po. The conditions noted are these: plasma. The arrangement: dose 10 mg/kg, route oral. The format is ADME, organism-based.
Data set [4] addresses Disintegrin and metalloproteinase domain-containing protein 17 (Homo sapiens, UniProt P78536). Description: Inhibition of human recombinant TACE after 60 mins by fluorescence plate reader. In a few lines:
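rh-TACE at 80 ng/mL with 10 μM MCA-Pro-Leu-Ala-Gln-Ala-Val-Dpa-Arg-Ser-Ser-Ser-Arg-NH₂, in 100 mM Tris-HCl pH 7.5, 150 mM NaCl, 10 mM CaCl₂, 0.05% Brij-35. Inhibitor preincubated for 15 min at 25 °C. Fluorescence (ex 325/em 405 nm) read at 60 min. IC50 from three linear-range points; mean of ≥2.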

Data set [5] has as its target Matrix metalloproteinase-14 (Homo sapiens, UniProt P50281). The experiment in a line: Inhibition of human recombinant MMP14 after 60 mins by fluorescence plate reader. The method in brief:
(§2)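 Recombinant human enzyme at 20 ng/mL with 10 μM MOCAc-Lys-Pro-Leu-Gly-Leu-A2pr(Dnp)-Ala-Arg-NH₂, in 100 mM Tris-HCl pH 7.5, 150 mM NaCl, 10 mM CaCl₂, 0.05% Brij-35. Enzyme pretreated with inhibitor for 15 min at 25 °C, then substrate added. Fluorescence (ex 325, em 405 nm) read at 60 min. IC50 taken from three points in the linear range; mean of ≥2 determinations.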

Data set [6] is described as follows: Cmax in Sprague-Dawley rat at 10 mg/kg, po. The conditions noted are these: in vivo. The format is ADME, organism-based. The arrangement: dose 10 mg/kg, route oral.
Data set [7] has as its target Cytochrome P450 2C9 (Homo sapiens, UniProt P11712). The experiment in a line: Inhibition of CYP2C9 at up to 50 uM. The data set is classed as ADME.
Data set [8] can be described thus: Half life in Sprague-Dawley rat at 10 mg/kg, po. The format is ADME, organism-based. Further details: dose 10 mg/kg, route oral. The conditions noted are these: in vivo.
Data set [9] in a line: Oral bioavailability in Sprague-Dawley rat at 10 mg/kg. The conditions noted are these: Sprague-Dawley, in vivo. The data set is classed as ADME, organism-based.
For data set [10], the target named is T2, Interstitial collagenase (Homo sapiens, UniProt P03956).
T2 sequence (P03956 whole entry): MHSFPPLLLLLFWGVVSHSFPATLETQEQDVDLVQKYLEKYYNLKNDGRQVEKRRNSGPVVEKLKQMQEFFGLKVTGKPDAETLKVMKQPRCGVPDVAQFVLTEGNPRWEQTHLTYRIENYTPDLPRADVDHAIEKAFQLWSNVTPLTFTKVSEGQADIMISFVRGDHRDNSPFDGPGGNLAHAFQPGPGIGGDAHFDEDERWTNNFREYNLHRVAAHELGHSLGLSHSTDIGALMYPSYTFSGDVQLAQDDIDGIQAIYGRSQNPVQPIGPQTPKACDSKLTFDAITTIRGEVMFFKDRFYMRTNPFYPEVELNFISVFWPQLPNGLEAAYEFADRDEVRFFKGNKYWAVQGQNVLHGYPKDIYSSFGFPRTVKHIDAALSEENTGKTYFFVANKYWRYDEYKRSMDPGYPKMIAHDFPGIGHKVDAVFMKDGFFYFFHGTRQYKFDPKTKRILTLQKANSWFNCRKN
Description: Inhibition of human recombinant MMP1 after 60 mins by fluorescence plate reader. The method in brief:
as §2

Data set [11] can be described thus: Volume of distribution at steady state in Sprague-Dawley rat at 1 mg/kg, iv. Further details: dose 1 mg/kg, route intravenous. The format is ADME, organism-based. As to conditions: in vivo, read-out: Vdss. The method in brief: as §1
Data set [12] has as its target Cytochrome P450 3A4 (Homo sapiens, UniProt P08684). Description: Inhibition of CYP3A4 at up to 50 uM. The data set is classed as ADME.
For data set [13], the target named is T3, Cytochrome P450 2A6 (Homo sapiens, UniProt P11509).
T3 sequence (P11509 whole entry): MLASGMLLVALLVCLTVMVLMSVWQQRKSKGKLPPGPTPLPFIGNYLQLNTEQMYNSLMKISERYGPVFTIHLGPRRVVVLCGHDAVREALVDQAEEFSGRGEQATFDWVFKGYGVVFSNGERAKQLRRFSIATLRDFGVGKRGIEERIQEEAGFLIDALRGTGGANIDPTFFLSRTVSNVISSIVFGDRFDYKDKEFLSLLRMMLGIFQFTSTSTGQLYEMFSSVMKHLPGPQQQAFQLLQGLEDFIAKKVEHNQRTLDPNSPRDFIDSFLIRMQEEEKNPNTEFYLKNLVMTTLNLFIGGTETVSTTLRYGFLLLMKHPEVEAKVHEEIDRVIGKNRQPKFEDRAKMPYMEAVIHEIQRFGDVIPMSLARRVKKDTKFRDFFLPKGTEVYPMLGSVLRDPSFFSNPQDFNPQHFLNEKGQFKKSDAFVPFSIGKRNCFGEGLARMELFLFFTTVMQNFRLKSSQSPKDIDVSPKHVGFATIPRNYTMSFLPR
Description: Inhibition of CYP2A6 at up to 50 uM. The data set is classed as ADME.

The target of data set [14] is Cytochrome P450 2C19 (Homo sapiens, UniProt P33261). Description: Inhibition of CYP2C19 at up to 50 uM. The format is ADME.
Sequence of Cytochrome P450 2C19 (P33261 whole entry): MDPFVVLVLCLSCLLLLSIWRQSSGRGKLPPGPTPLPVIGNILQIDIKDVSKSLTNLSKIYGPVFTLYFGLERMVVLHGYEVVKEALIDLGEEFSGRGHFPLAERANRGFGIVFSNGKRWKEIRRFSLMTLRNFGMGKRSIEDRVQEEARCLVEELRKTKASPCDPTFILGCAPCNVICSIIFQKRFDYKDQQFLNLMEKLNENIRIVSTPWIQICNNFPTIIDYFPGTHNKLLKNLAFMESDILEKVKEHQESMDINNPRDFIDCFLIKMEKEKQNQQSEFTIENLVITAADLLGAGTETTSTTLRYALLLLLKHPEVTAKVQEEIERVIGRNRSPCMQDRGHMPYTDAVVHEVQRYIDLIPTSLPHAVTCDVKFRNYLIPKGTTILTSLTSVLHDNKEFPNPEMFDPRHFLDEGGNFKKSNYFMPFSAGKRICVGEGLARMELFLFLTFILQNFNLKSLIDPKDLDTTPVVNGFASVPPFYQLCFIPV
For data set [15], the target named is Cytochrome P450 2D6 (Homo sapiens, UniProt P10635). Description: Inhibition of CYP2D6 at up to 50 uM. The data set is classed as ADME.
Sequence of Cytochrome P450 2D6 (P10635 whole entry): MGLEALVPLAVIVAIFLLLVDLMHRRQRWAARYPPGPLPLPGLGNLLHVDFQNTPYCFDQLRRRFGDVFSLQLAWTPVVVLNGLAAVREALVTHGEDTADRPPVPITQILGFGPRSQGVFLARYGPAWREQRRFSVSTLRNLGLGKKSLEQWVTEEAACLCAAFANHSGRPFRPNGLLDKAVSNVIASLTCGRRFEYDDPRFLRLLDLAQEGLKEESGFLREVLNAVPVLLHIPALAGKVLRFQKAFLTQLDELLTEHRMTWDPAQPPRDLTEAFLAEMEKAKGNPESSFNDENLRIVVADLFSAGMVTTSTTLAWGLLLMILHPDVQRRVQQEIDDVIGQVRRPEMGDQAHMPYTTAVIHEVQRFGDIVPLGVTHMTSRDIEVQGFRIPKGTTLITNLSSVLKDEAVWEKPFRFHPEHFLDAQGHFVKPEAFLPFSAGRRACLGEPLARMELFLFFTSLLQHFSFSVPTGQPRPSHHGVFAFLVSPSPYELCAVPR
Data set [16] addresses T4, Cytochrome P450 1A2 (Homo sapiens, UniProt P05177).
T4 sequence (P05177 whole entry): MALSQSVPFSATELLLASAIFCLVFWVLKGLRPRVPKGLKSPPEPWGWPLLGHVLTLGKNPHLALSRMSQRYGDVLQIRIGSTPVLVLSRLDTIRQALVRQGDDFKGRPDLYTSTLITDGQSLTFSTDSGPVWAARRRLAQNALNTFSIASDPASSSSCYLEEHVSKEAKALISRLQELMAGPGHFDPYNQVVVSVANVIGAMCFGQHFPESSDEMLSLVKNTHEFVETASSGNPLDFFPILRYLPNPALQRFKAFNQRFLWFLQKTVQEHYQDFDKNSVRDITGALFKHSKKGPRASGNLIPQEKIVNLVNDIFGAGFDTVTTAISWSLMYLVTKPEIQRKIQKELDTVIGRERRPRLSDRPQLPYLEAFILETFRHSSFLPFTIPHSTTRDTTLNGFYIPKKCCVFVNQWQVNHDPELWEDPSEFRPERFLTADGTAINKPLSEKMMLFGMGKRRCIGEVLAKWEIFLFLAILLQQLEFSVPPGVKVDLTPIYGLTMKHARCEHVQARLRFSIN
Description: Inhibition of CYP1A2 at up to 50 uM. The format is ADME.

Bounds are passed on as bounds.

Sequence of Cytochrome P450 2C9 (P11712 whole entry): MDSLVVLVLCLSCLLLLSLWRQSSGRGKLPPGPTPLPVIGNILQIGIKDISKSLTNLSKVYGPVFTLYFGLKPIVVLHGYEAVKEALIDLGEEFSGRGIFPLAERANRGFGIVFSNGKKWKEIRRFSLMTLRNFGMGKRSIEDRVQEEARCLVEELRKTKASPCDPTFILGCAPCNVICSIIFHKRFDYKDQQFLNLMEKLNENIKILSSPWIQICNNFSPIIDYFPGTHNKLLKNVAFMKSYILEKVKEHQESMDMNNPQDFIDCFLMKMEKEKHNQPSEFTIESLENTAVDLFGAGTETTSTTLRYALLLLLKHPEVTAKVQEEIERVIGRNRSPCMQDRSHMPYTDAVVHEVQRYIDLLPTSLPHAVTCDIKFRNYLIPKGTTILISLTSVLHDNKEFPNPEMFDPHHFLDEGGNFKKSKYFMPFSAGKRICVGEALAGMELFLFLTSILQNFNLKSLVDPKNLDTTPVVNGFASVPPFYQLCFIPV
Sequence of Cytochrome P450 3A4 (P08684 whole entry): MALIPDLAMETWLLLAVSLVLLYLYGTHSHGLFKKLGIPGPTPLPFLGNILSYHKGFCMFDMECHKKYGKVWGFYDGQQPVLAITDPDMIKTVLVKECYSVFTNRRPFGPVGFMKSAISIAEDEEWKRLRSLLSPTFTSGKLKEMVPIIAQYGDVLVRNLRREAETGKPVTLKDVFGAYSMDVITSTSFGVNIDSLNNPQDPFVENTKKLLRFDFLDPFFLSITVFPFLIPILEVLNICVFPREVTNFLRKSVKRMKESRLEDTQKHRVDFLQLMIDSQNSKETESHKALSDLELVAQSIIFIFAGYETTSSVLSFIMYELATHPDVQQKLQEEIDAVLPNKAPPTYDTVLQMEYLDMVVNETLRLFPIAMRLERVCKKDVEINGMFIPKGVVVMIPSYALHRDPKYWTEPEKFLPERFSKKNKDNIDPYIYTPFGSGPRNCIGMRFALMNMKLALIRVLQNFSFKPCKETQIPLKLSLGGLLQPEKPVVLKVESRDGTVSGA
Sequence of Disintegrin and metalloproteinase domain-containing protein 17 (P78536 whole entry, the tested form may be a part): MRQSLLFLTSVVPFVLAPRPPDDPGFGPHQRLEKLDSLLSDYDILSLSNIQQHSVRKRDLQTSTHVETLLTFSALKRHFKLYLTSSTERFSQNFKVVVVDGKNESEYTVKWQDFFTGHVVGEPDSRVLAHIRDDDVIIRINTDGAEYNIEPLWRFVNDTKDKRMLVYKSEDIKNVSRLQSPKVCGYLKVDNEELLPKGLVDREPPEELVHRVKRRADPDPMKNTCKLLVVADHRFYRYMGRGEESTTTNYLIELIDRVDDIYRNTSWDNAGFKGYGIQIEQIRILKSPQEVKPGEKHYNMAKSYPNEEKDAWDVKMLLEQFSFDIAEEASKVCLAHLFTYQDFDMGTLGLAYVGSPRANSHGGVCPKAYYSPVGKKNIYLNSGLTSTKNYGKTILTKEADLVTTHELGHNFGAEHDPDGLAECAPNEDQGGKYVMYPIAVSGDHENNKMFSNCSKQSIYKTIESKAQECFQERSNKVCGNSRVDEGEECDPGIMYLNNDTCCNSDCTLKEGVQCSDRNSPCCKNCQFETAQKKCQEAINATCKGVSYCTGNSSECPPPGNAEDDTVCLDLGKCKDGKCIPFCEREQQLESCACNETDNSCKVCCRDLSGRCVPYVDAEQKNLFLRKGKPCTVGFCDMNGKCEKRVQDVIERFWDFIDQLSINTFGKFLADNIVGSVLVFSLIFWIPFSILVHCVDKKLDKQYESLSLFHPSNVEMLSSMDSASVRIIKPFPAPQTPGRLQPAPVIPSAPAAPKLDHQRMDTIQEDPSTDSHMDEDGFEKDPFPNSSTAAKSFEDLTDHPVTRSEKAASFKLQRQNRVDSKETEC

With `C[C@@H]1CN(S(=O)(=O)N[C@@]2(C(=O)O)[C@H](C)[C@]2(C)c2ccccc2)CCN1c1cc(C(F)F)on1`, the clearance (in general, the volume of plasma or blood freed of the substance per unit of time) in data set [1] was 11.7 mL/min/kg. The IC50 (as a rule, the concentration needed to halve the response being measured) in data set [2] was 0.017 µM; in data set [4], more than 10 µM; in data set [5], more than 10 µM; in [10], more than 10 µM. Besides, the AUC (as a rule, the area under the concentration-time curve, a measure of exposure) in data set [3] turned out to be 17.8 µM·h. For the same compound, the peak level in data set [6] (Cmax) was 4.9 µM. The “inhibition (INH)” value in [7], in [12], in data set [13], in data set [14], in data set [15] and in data set [16] was “Not Active” in each case. The half-life – broadly, the time in which the quantity being followed falls by half – in [8] was 1.9 h. Moreover, in data set [9], the bioavailability worked out at 64%. The Vd in [11] turned out to be 1.9 L/kg.

`C[C@@H]1CN(S(=O)(=O)N[C@@]2(C(=O)O)[C@H](C)[C@]2(C)c2ccccc2)CCN1c1ccc(C#N)s1`: the clearance in [1] is 4.83 mL/min/kg. Further, the IC50 was 0.029 µM in [2], more than 10 µM in data set [4], more than 10 µM in data set [5] and more than 10 µM in data set [10]. For the same compound, in data set [3], the AUC stood at 88.4 µM·h. The Cmax (in general, the highest concentration seen after dosing) in data set [6] was 15.9 µM. Moreover, the “inhibition (INH)” value in [7], in data set [12], in data set [13], in [14], in data set [15] and in [16] was “Not Active” in each case. In data set [8], this compound gave a half-life of 4.5 h. For the same compound, in [9], the bioavailability stood at 119%. The Vd in data set [11] was determined as 2.6 L/kg.
